Test results: ChEMBL document CHEMBL1806379, “Efficient synthesis of antifungal active 9-substituted-3-aryl-5H,13aH-quinolino[3,2-f][1,2,4]triazolo[4,3-b][1,2,4]triazepines in ionic liquids” (2011)

Key:
Assay type in all cases: functional
Aspergillus niger [1] = test: Antifungal activity against Aspergillus niger at 1000 ug after 24 hrs by paper disc technique relative to control
Method in brief: (§1)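 Potato dextrose agar plates: sterilized base layer overlaid with seeded medium (cooled to 40 °C, spore suspension from ten-day cultures of A. niger, A. flavus, P. notatum and Rhizopus species added), chilled before use. Disc diffusion, incubation at 28 °C; zone read after 24 h from disc centre. I% = (C − T)/C × 100 (C, zone diameter in check; […]). Fluconazole (500 and 1000 µg/ml) as standard.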

Rhizopus [2] = test: Antifungal activity against Rhizopus sp. at 1000 ug after 24 hrs by paper disc technique relative to control; method in brief: as §1
Penicillium chrysogenum [3] = test: Antifungal activity against Penicillium notatum sp. at 500 ug after 24 hrs by paper disc technique; conditions: read-out: IZ; method in brief: as §1
Rhizopus [4] = test: Antifungal activity against Rhizopus sp. at 1000 ug after 24 hrs by paper disc technique; conditions: read-out: IZ; method in brief: as §1
Penicillium chrysogenum [5] = test: Antifungal activity against Penicillium notatum sp. at 1000 ug after 24 hrs by paper disc technique relative to control; method in brief: as §1
Aspergillus flavus [6] = test: Antifungal activity against Aspergillus flavus at 1000 ug after 24 hrs by paper disc technique relative to control; method in brief: as §1
Aspergillus flavus [7] = test: Antifungal activity against Aspergillus flavus at 500 ug after 24 hrs by paper disc technique relative to control; method in brief: as §1
Aspergillus flavus [8] = test: Antifungal activity against Aspergillus flavus at 500 ug after 24 hrs by paper disc technique; conditions: read-out: IZ; method in brief: as §1
Aspergillus flavus [9] = test: Antifungal activity against Aspergillus flavus at 1000 ug after 24 hrs by paper disc technique; conditions: read-out: IZ; method in brief: as §1
Penicillium chrysogenum [10] = test: Antifungal activity against Penicillium notatum sp. at 500 ug after 24 hrs by paper disc technique relative to control; method in brief: as §1
Penicillium chrysogenum [11] = test: Antifungal activity against Penicillium notatum sp. at 1000 ug after 24 hrs by paper disc technique; conditions: read-out: IZ; method in brief: as §1
Aspergillus niger [12] = test: Antifungal activity against Aspergillus niger at 500 ug after 24 hrs by paper disc technique; conditions: read-out: IZ; method in brief: as §1
Aspergillus niger [13] = test: Antifungal activity against Aspergillus niger at 1000 ug after 24 hrs by paper disc technique; conditions: read-out: IZ; method in brief: as §1
Rhizopus [14] = test: Antifungal activity against Rhizopus sp. at 500 ug after 24 hrs by paper disc technique; conditions: read-out: IZ; method in brief: as §1
Rhizopus [15] = test: Antifungal activity against Rhizopus sp. at 500 ug after 24 hrs by paper disc technique relative to control; method in brief: as §1
Aspergillus niger [16] = test: Antifungal activity against Aspergillus niger at 500 ug after 24 hrs by paper disc technique relative to control; method in brief: as §1

Row | SMILES | Activity (Aspergillus niger [1]) [%] | Activity (Rhizopus [2]) [%] | zone of inhibition at 500 µg/disc (Penicillium chrysogenum [3]) [mm] | zone of inhibition at 1000 µg/disc (Rhizopus [4]) [mm] | Activity (Penicillium chrysogenum [5]) [%] | Activity (Aspergillus flavus [6]) [%] | Activity (Aspergillus flavus [7]) [%] | zone of inhibition at 500 µg/disc (Aspergillus flavus [8]) [mm] | zone of inhibition at 1000 µg/disc (Aspergillus flavus [9]) [mm] | Activity (Penicillium chrysogenum [10]) [%] | zone of inhibition at 1000 µg/disc (Penicillium chrysogenum [11]) [mm] | zone of inhibition at 500 µg/disc (Aspergillus niger [12]) [mm] | zone of inhibition at 1000 µg/disc (Aspergillus niger [13]) [mm] | zone of inhibition at 500 µg/disc (Rhizopus [14]) [mm] | Activity (Rhizopus [15]) [%] | Activity (Aspergillus niger [16]) [%]
1 | C1=Nn2c(nnc2-c2ccccc2)Nc2nc3ccccc3cc21 | 71.66 | 50 | 44 | 30 | 90 | 70 | 53.33 | 32 | 45 | 73.33 | 54 | 39 | 43 | 30 | 50 | 53.33
2 | O=[N+]([O-])c1ccc(-c2nnc3n2N=Cc2cc4ccccc4nc2N3)cc1 | 63.33 | 43.33 | 43 | 26 | 86.66 | 60 | 60 | 36 | 36 | 71.66 | 52 | 22 | 38 | 25 | 41.66 | 33.33
3 | Cc1ccc2nc3c(cc2c1)C=Nn1c(nnc1-c1ccccc1Cl)N3 | 71.66 | 53.33 | 44 | 32 | 70 | 53.33 | 70.66 | 42 | 32 | 73.33 | 42 | 24 | 43 | 28 | 46.66 | 40
4 | Cc1ccc2nc3c(cc2c1)C=Nn1c(nnc1-c1ccc([N+](=O)[O-])cc1)N3 | 66.66 | 50 | 48 | 30 | 70 | 81.66 | 71.66 | 43 | 49 | 80 | 42 | 34 | 40 | 20 | 33.33 | 56.66
5 | OC(Cn1cncn1)(Cn1cncn1)c1ccc(F)cc1F [FLUCONAZOLE] | 80 | 70 | 52 | 42 | 90 | 70 | 58.33 | 35 | 42 | 86.66 | 54 | 42 | 48 | 38 | 63.33 | 70
